High-throughput results deposited in PubChem by several laboratories.
Ecoli WT expand: growth inhibitors of E. coli BW25113 wild type | OD600 absorbance | growth inhibition, % at 100 µM | actives 0.15% (n = 98,000) | AID 710;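 active = growth inhibition above about 50% at one test dose, limit read from the data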;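 note: growth measured after 20 h incubation at 37 °C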
PostGolgi yeast: growth inhibition of a yeast mutant, post-Golgi transport screen. inhibition, % at 10 µM. AID 739. post-Golgi transport phenotypic cell assay. actives 0.9% (n = 98,000);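 note: yeast cells grown in 1536-well plates; yeast grown about 18 h at 30C before absorbance read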
PostGolgi ctrl: inhibits growth of the yeast control strain | inhibition, % at 10 µM | efflux-deficient yeast background strain, growth absorbance A615, 16 h | actives 5% (n = 98,000)
Cav3 T inh: human Cav3.2 channel inhibition, primary screen. O95180. Cav3.2-expressing cells, Fluo-4 calcium fluorescence FDSS; active compounds read low. B-score at 10 µM. actives 4% (n = 100,000). AID 449739;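 active = single-dose well whose peak fluorescence ratio is a statistical outlier from its plate by either plate-standardised score or position-corrected B-score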
tolC growth inh: E. coli tolC mutant growth inhibition | E. coli BW25113 tolC mutant growth, OD615 | growth inhibition, % at 10 µM (by protocol) | actives 2.2% (n = 65,000) | AID 573;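 active = growth inhibition at or above a cutoff equal to the mean over every tested compound plus 3 SD, cut at about 60% in these data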;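 note: growth measured after 20 h incubation at 37 °C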
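Assay system: tolC-deleted E. coli BW25113. Medium: kanamycin-containing LB broth (50 µg/mL). Dosing: 10 µM final, single dose. Timing: bacterial growth with compound for 20 h at 37 °C. Detection: A615 absorbance measurement. Read-out basis: growth inhibition in percent.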
Each line names hits and unclear results; the compound was inactive in the other large screens. Hits are enriched below; roughly 8.4% of the tested compounds scored in any of these assays. Cut-off read from the data, not from the text of the source, unless noted: active = inhibition above about 30%; inactive = the rest.

COc1ccccc1N1CCN(C(=O)c2ccc(C(C)(C)C)cc2)CC1	PostGolgi ctrl 36, Cav3 T inh -5
Cc1c(N=Cc2c(O)n(C3CCCCC3)c(=O)[nH]c2=O)c(=O)n(-c2ccccc2)n1C	none
CCCOc1ccc2oc(=O)c3c(c2c1)CCCN3C(=O)CN1CCc2ccccc2C1	tolC growth inh 77
COc1ccc(-n2cnnc2SCc2ncc(-c3ccccc3)o2)cc1	none
Cc1ccc(Cl)cc1NC1=C/C(=N\S(=O)(=O)c2cccs2)c2ccccc2C1=O	PostGolgi yeast 50, PostGolgi ctrl 66 (no result: Cav3 T inh, tolC growth inh)
OC(COc1ccc2c(c1)CCC2)CN1CCN(c2ccccc2F)CC1 (stereo not drawn)	none
Cn1cc(C(=O)c2ccc(Cl)cc2Cl)cc1C(=O)N/N=C(\N)COc1ccc(F)cc1	Cav3 T inh -6.1 (no result: tolC growth inh)
Cc1ccc(S(=O)(=O)n2nc(C)c(Br)c2C)c(C)c1C	PostGolgi ctrl 48
COc1cccc(C2CC(c3cccc(Br)c3)n3nc(N)nc3N2)c1 (stereo not drawn)	none
COc1ccc(C2=NN3C(C2)c2ccccc2OC32C(=O)N(C)c3ccccc32)cc1 (stereo not drawn)	PostGolgi ctrl 30 (no result: Cav3 T inh, tolC growth inh)
CCn1c(Cc2cccc3ccccc23)nnc1SCC(=O)Nc1nccs1	Cav3 T inh -5.9 (no result: Ecoli WT expand, PostGolgi yeast, PostGolgi ctrl, tolC growth inh)
CCOc1ccc(OCc2ccc(C(=O)OCc3ccccn3)o2)cc1	none (no result: Cav3 T inh)
O=C1Nc2ccccc2C1(c1ccccc1)c1ccccc1	Cav3 T inh -9.5 (no result: tolC growth inh)
O=C1c2[nH]nc(-c3ccccc3O)c2C(c2ccccc2)N1Cc1ccco1 (stereo not drawn)	PostGolgi ctrl 38, tolC growth inh 98
Cc1ccc(-c2csc(=S)n2CC(=O)OCC(=O)NCc2ccc(F)cc2)cc1	none (no result: tolC growth inh)
CCc1ccc(OCCNC(=O)c2cccs2)cc1	Cav3 T inh -5.9 (no result: tolC growth inh)
CCn1c(O)c(C=NCCN2CCOCC2)sc1=S	none
CCOC(=O)/C=c1\s/c(=C\c2c(OC)ccc3ccccc23)c(=O)n1CC(=O)NCC1CCCO1 (stereo not drawn)	Cav3 T inh -5.7 (no result: tolC growth inh)
Cc1cccc(CN2C[C@]34CC[C@@H](C[C@@H]3S2(=O)=O)O4)c1	none (no result: Ecoli WT expand, PostGolgi yeast, PostGolgi ctrl, tolC growth inh)
CCOc1ccccc1N1CCN(C/C=C/c2ccc(N(C)C)cc2)CC1	none (no result: tolC growth inh)
COc1ccc(NC(=O)c2cccc(NC(=O)C3C4CC5OC(=O)C3C5C4)c2)c(OC)c1 (stereo not drawn)	none
Cc1noc(C)c1CSc1nnc(-c2ccccc2F)n1CCc1ccccc1	none
O=C1c2[nH]nc(-c3ccccc3O)c2C(c2ccccc2F)N1Cc1ccco1 (stereo not drawn)	tolC growth inh 100
C=CCc1cccc(C2Nc3ccccc3C(=O)N2O)c1O (stereo not drawn)	Cav3 T inh -9.8
Cc1ccc(CS(=O)(=O)CCC(=O)NCCCOC(C)C)cc1	none (no result: Cav3 T inh)
COC(=O)c1c(NC(=O)CCc2ccc(C)o2)sc(C)c1C	tolC growth inh 61
O=C1C2ON(c3ccc(Br)cc3)C(c3cccnc3)C2C(=O)N1C1CCCCC1 (stereo not drawn)	PostGolgi yeast 102, PostGolgi ctrl 85 (no result: Cav3 T inh)
Cc1ccc2[nH]c3c(c2c1)CCc1cn[nH]c1-3	PostGolgi ctrl 63, tolC growth inh 100 (no result: Cav3 T inh)
CCn1c(SCC(N)=O)nc2c(c1=O)C1(CCCC1)Cc1ccccc1-2	PostGolgi ctrl 50 (no result: tolC growth inh)
CCn1c2ccccc2c2cc(Nc3cc(C)nc4ncnn34)ccc21	none
Fc1ccc(CNc2nc(-c3ccco3)cc(C(F)(F)F)n2)cc1	tolC growth inh 61.9
C=CCn1c(SCC(=O)Nc2ccccc2)nc2scc(-c3cccs3)c2c1=O	Cav3 T inh -5.1 (no result: tolC growth inh)
N#Cc1ccccc1/C=N/Nc1nc(-c2ccccc2)c2cc(Br)ccc2n1	none (no result: tolC growth inh)
Clc1ccc(OCCn2ccnc2)c(Cl)c1	none
CC(C)OCCCNC(=O)c1cccs1	PostGolgi ctrl 32
COc1cccc(OC)c1C(=O)OCC(=O)Nc1ccc(OC(F)(F)F)cc1	Cav3 T inh -4.8 (no result: tolC growth inh)
CC(C)c1ccc(NC(=O)C(c2ccc3c(c2)OCO3)N2CCN(C(=O)c3ccco3)CC2)cc1 (stereo not drawn)	Cav3 T inh -5.2
CCOC(=O)CN(C(=O)CSc1nnc(Cc2ccccc2)n1-c1ccc(C)cc1)c1ccccc1	Cav3 T inh -8.4 (no result: Ecoli WT expand, PostGolgi yeast, PostGolgi ctrl, tolC growth inh)
Cc1cc(Cl)ccc1NC(=O)CSc1nnc(-c2ccncc2)n1Cc1ccco1	none
CN(C)c1oc(-c2ccccc2Cl)nc1S(=O)(=O)c1ccccc1	PostGolgi ctrl 32, Cav3 T inh -6.3
C=CCn1c(SCC(=O)NCc2ccc3c(c2)OCO3)nc2scc(-c3ccccc3)c2c1=O	none (no result: tolC growth inh)
COc1ccc(Cn2nnnc2C(c2cc3cc(C)ccc3[nH]c2=O)N2CCOCC2)cc1 (stereo not drawn)	PostGolgi ctrl 44
COc1ccc(NCc2nnc(SCC#N)n2-c2ccccc2OC)cc1	none
COc1ccc(CNC(=O)CN(Cc2ccc(Cl)cc2)S(=O)(=O)c2ccccc2)cc1	PostGolgi ctrl 39 (no result: tolC growth inh)
CSc1ccc(/C=N/n2c(C)cc(C)cc2=O)cc1	none
CCOC(=O)N1CCN(C(=O)c2sc3nc(-c4ccc(F)cc4)cn3c2C)CC1	none (no result: Cav3 T inh)
CCOC(=O)C1=C(CSc2nc(-c3ccccc3)ccc2C#N)OC(N)=C(C#N)C1c1cccnc1 (stereo not drawn)	PostGolgi yeast 61 (no result: Cav3 T inh, tolC growth inh)
Cc1nn(C)cc1C(C(=O)NC1CCCCC1)N(C(=O)Cc1cccs1)c1ccc(C(C)C)cc1 (stereo not drawn)	Cav3 T inh -5.26 (no result: tolC growth inh)
CC(=O)c1ccc(NC2=C(N3CCOCC3)C(=O)c3ccccc3C2=O)cc1	PostGolgi ctrl 34 (no result: tolC growth inh)
Cc1ccc2nc(N/N=C\c3ccc([N+](=O)[O-])o3)nc(-c3ccccc3)c2c1	PostGolgi yeast 108, PostGolgi ctrl 99 (no result: Cav3 T inh, tolC growth inh)
O=[N+]([O-])c1ccccc1NCCNc1ncc(C(F)(F)F)cc1Cl	none (no result: tolC growth inh)
CC(CCc1ccccc1)NC(=O)CN1CCOc2ccccc21 (stereo not drawn)	none (no result: Ecoli WT expand, PostGolgi yeast, PostGolgi ctrl)
Cc1cc(C(F)(F)F)nn1Cc1n[nH]c(=S)n1Cc1ccccc1	none (no result: Ecoli WT expand, PostGolgi yeast, PostGolgi ctrl, tolC growth inh)
CC(C)Cn1c(=O)n(C)c(=O)c2[nH]cnc21	none (no result: Ecoli WT expand, PostGolgi yeast, PostGolgi ctrl, tolC growth inh)
CCC(C)Sc1nc(O)c(Cc2ccccc2)c(=O)[nH]1 (stereo not drawn)	none (no result: tolC growth inh)
Cc1ccc(-n2ncc(C#N)c2/N=C/N(C)C)cc1	PostGolgi ctrl 33
COc1ccc(-n2c(Cc3cccn3C)nnc2SCC(=O)NC2CCCC2)cc1	none
Cc1cc(N)n(-c2ncnc3scc(-c4ccccc4)c23)n1	none (no result: Cav3 T inh, tolC growth inh)
Cc1ccc(S(=O)(=O)N2CCOC2CNC(=O)C(=O)NCc2ccco2)cc1 (stereo not drawn)	none (no result: Ecoli WT expand, PostGolgi yeast, PostGolgi ctrl, tolC growth inh)
CCCn1c(-c2cccs2)nc2nc3ccccc3nc21	none (no result: Cav3 T inh, tolC growth inh)
Cc1cc(C)c(S(=O)(=O)Nc2ccc[nH]c2=O)c(C)c1	none
COc1cccc(-c2cc(C(=O)Nc3cnn(Cc4ccccc4C)c3)no2)c1	none (no result: Cav3 T inh)
COc1ccccc1N1CCN(C(=O)C(Sc2ccccc2)c2ccccc2)CC1 (stereo not drawn)	Cav3 T inh -4.6 (no result: tolC growth inh)
NS(=O)(=O)c1ccc(Nc2nc(-c3ccc4ccccc4c3)cs2)cc1	PostGolgi ctrl 41.9 (no result: tolC growth inh)
CCOC(=O)c1c(NC(=O)CSc2nnc(CNC(=O)c3ccco3)n2C)sc2c1CCC2	none
